Test results reported in ChEMBL document CHEMBL4020708, “Studies of CDK 8/19 inhibitors: Discovery of novel and selective CDK8/19 dual inhibitors and elimination of their CYP3A4 time-dependent inhibition potential” (Bioorg Med Chem, 2017).
≈ marks a conversion by molar mass, not a printed value.

Columns and labels:
[1] = tested on: Plasma; test: Drug level in mouse plasma treated with (E)-3-(4-(1-Methyl-1H-pyrazol-4-yl)pyridin-3-yl)-N-(4-(morpholinomethyl)phenyl)acrylamide at 1 mg/kg, po administered as cassette dose measured up to 8 hrs by LC/MS/MS analysis; format: ADME, organism-based; conditions: in vivo
Outline: (§1)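 Cassette dosing to non-fasted mice, 1 mg/kg po (0–8 h). Plasma obtained from blood by centrifugation, deproteinized with acetonitrile, centrifuged, and the supernatant analysed by LC/MS/MS.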

[2] = molecular target: Cyclin-dependent kinase 8 (Homo sapiens, UniProt P49336); test: Inhibition of CDK8 in human SW480 cells assessed as reduction in IFN-gamma induced STAT1 phosphorylation at Ser727 residues preincubated for 2 hrs followed by IFN-gamma addition measured after 1 hr by In-cell western assay; format: cell-based
Outline: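 SW480 cells kept in L-15 with 10% FBS at 37 °C and plated at 6000 cells/well overnight. Compound applied 2 h, then 10 ng/mL IFN-γ for 1 h. Cells fixed, permeabilized and blocked, then probed overnight at 4 °C with anti-pSTAT1 Ser727. IRDye 800CW secondary plus DRAQ5 for DNA, Odyssey imaging.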

[3] = molecular target: CYP3A4 (Homo sapiens, UniProt P08684); test: Time-dependent inhibition of CYP3A4 in human liver microsomes assessed as reduction in testosterone to 6beta-hydroxytestosterone conversion by measuring remaining activity at 30 uM preincubated for 60 mins followed by testosterone addition measured after 20 mins in presence of NADPH by UPLC analysis relative to control; format: ADME; conditions: probe testosterone (6beta-hydroxylation), read-out: Activity
Outline: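 Compound at 30 μM preincubated with human liver microsomes in phosphate buffer pH 7.4 at 37 °C for 0 or 60 min with an NADPH-generating system. Testosterone then added for 20 min, and 6β-hydroxytestosterone measured by UPLC. Activity expressed as % of DMSO control; % remaining taken after 60 min preincubation.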

[4] = Solubility of the compound at pH 6.8; format: physicochemical; conditions: buffer
Outline: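 Compound added from DMSO solution to JP 2nd disintegration fluid (pH 6.8) and incubated. Precipitate removed by filtration, and filtrate concentration measured by plate reader or HPLC.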

[5] = molecular target: CDK8/Cyclin C (Homo sapiens, UniProt P49336); test: Inhibition of kinase tracer 236 binding to full length N terminal GST-tagged human CDK8 (1 to 464 end residues) /CycC ( 1 to 283 end residues) expressed in baculovirus expression system after 60 min by TR-FRET assay
Outline: (§2)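 TR-FRET ligand displacement using 20 nM GST-CDK8/CycC or GST-CDK19/CycC, 20 nM Kinase Tracer 236 and Tb-anti-GST antibody. Buffer 25 mM HEPES, 10 mM MgCl₂, 2 mM DTT, 0.01% Tween-20. Incubated 60 min at rt.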

[6] = Total clearance in mouse at 1 mg/kg, po administered as cassette dose measured up to 8 hrs by LC/MS/MS analysis; format: ADME, organism-based; conditions: in vivo
[7] = tested on: Liver; test: Intrinsic clearance in mouse liver microsomes at 1 umol/L after 15 to 30 mins in presence of NADPH by LC/MS/MS analysis; format: ADME, microsome; conditions: 1 µM
Outline: (§3)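 Human or mouse liver microsomes at 0.2 mg/mL protein in 50 mmol/L phosphate buffer pH 7.4 with 1 μmol/L compound. Reaction started with an NADPH-generating system and stopped at 15 and 30 min with acetonitrile. LC/MS/MS readout. Intrinsic clearance taken as initial metabolic velocity (slope of concentration-time) divided by compound concentration.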

[8] = Cmax in mouse at 1 mg/kg, po administered as cassette dose measured up to 8 hrs by LC/MS/MS analysis; format: ADME, organism-based; design: dose 1 mg/kg, route oral; conditions: in vivo; outline: as §1
[9] = tested on: Liver; test: Intrinsic clearance in human liver microsomes at 1 umol/L after 15 to 30 mins in presence of NADPH by LC/MS/MS analysis; format: ADME, microsome; conditions: 1 µM; outline: as §3
[10] = MRT in mouse at 1 mg/kg, po administered as cassette dose measured up to 8 hrs by LC/MS/MS analysis; format: ADME, organism-based; conditions: in vivo; outline: as §1
[11] = Oral bioavailability in mouse at 1 mg/kg administered as cassette dose measured up to 8 hrs by LC/MS/MS analysis; format: ADME, organism-based; conditions: in vivo
Outline: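 Bioavailability from mouse cassette dosing, 0.1 mg/kg iv and 1 mg/kg po, non-fasted animals. Plasma was deproteinized with acetonitrile and compound quantified by LC/MS/MS.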

[12] = AUC (0 to 8 hrs) in mouse at 1 mg/kg, po administered as cassette dose by LC/MS/MS analysis; format: ADME, organism-based; design: time < 8 hr, dose 1 mg/kg, route oral; conditions: in vivo; outline: as §1
[13] = molecular target: Cyclin-C/Cyclin-dependent kinase 19 (Homo sapiens, UniProt Q9BWU1); test: Inhibition of kinase tracer 236 binding to GST-tagged CDK19/CycC (unknown origin) after 60 min by TR-FRET assay; format: protein-complex assay; outline: as §2
Cyclin-C/Cyclin-dependent kinase 19, sequence (Q9BWU1 whole entry): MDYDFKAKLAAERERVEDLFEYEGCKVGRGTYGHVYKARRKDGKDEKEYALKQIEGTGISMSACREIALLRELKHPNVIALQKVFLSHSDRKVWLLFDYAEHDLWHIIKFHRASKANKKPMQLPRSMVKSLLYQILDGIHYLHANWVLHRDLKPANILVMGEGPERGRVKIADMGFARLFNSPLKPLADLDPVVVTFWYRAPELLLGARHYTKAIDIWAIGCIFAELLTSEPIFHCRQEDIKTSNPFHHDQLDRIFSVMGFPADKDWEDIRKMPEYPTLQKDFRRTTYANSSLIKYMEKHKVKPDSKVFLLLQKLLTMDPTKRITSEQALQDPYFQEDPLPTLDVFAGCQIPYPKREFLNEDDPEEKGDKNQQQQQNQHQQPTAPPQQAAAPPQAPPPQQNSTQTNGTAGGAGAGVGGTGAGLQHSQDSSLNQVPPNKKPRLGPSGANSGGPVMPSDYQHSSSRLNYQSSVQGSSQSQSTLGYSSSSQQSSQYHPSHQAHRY
Cyclin-C/Cyclin-dependent kinase 19, sequence (P24863 whole entry, further chain): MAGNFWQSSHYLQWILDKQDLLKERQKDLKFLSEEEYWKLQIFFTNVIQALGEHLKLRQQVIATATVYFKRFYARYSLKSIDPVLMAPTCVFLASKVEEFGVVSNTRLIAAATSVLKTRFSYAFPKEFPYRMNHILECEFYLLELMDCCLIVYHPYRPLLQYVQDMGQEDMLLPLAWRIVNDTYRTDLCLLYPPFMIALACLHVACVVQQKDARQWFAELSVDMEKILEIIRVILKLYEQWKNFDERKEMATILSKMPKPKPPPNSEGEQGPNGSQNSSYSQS

CDK8/Cyclin C, sequence (P49336 whole entry): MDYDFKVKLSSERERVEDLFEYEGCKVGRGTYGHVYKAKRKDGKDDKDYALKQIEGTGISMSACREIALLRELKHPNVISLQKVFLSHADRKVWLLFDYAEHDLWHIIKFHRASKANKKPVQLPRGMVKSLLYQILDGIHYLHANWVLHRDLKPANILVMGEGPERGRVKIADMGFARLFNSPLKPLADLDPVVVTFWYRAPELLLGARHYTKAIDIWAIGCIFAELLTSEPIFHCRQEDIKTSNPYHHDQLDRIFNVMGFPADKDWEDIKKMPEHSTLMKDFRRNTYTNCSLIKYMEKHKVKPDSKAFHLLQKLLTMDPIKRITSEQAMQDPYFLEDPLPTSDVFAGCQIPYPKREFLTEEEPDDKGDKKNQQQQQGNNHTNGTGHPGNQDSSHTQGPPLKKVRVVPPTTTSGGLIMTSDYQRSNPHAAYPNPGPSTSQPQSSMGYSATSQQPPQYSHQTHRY
CDK8/Cyclin C, sequence (P24863 whole entry, further chain): as the sequence (P24863 whole entry, further chain) above
Cyclin-dependent kinase 8, sequence (P49336 whole entry): as the sequence (P49336 whole entry) above
CYP3A4, sequence (P08684 whole entry): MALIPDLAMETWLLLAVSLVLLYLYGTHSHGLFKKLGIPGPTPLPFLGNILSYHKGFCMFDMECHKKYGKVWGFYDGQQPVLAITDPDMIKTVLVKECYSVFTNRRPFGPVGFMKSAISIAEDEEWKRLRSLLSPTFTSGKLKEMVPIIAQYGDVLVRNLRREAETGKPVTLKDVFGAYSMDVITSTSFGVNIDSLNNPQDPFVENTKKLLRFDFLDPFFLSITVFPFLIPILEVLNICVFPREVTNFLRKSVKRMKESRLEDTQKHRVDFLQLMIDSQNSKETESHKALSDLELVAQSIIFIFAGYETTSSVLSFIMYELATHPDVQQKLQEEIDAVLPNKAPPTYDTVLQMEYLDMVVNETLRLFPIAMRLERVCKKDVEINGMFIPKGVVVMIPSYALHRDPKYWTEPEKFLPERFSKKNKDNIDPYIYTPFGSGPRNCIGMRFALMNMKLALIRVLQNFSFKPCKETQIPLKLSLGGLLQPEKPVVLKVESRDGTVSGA

SMILES	EC50 [2] [nM]	activity at 20 min, 30 µM [3] [%]	IC50 [5] [nM]	also measured
Cn1cc(-c2cc[n+]([O-])cc2/C=C/C(=O)Nc2ccc(CN3CCOCC3)cc2)cn1	–	–	–	Drug metabolism [1]: Metabolite_Detected
Cn1cc(-c2ccncc2/C=C/C(=O)Nc2ccc(CN3CC(F)(F)C3)cc2)cn1	84	98	11	solubility [4]: 44 µg/mL (≈ 107 µM)
CC1CN(Cc2ccc(NC(=O)/C=C/c3cnccc3-c3cnn(C)c3)cc2)CCO1 (stereo unspecified)	16	84	6.7	–
O=C(/C=C/c1cnccc1-c1cnsc1)Nc1ccc(CN2CCOCC2)cc1	110	–	27	–
Cn1cc(-c2ccncc2/C=C/C(=O)Nc2ccccc2)cn1	110	97	51	solubility [4]: 26 µg/mL (≈ 85.4 µM)
O=C(/C=C/c1cnccc1-c1cnn(Cc2ccccc2)c1)Nc1ccc(CN2CCOCC2)cc1	28	–	4.5	CL/F [6]: 96.1 mL/min/kg; intrinsic clearance [7]: 118 µL/min/mg; Cmax [8]: 15.7 ng/mL; microsomal intrinsic clearance [9]: 78 µL/min/mg; MRT [10]: 1.2 h; bioavailability [11]: 15.5%; AUC(0-t) at 8 h [12]: 26.9 ng·h/mL
Cn1cc(-c2ccncc2/C=C/C(=O)Nc2ccc(CN3CC4CC3CO4)cc2)cn1 (stereo unspecified)	19	100	16	solubility [4]: > 82 µg/mL
O=C(/C=C/c1cnccc1-c1cn[nH]c1)Nc1ccc(CN2CCOCC2)cc1	21 to 370	–	0.54 to 80	intrinsic clearance [7]: 6.7 µL/min/mg; microsomal intrinsic clearance [9]: 5.1 µL/min/mg; IC50 [13]: 100 nM; Drug metabolism [1]: Metabolite_Detected
Cn1cc(-c2cc(N)ncc2/C=C/C(=O)Nc2ccc(CN3CCOCC3)cc2)cn1	1300	–	990	–
CC1COCCN1Cc1ccc(NC(=O)/C=C/c2cnccc2-c2cnn(C)c2)cc1 (stereo unspecified)	27	59	20	solubility [4]: > 75 µg/mL
O=C(/C=C/c1cnccc1-c1cnn(C(F)F)c1)Nc1ccc(CN2CCOCC2)cc1	11 to 50	–	6.4 to 24	–
Cn1cc(-c2ccncc2/C=C/C(=O)Nc2ccc3c(c2)CN(CC(F)(F)F)CC3)cn1	8.4	22	3.2	solubility [4]: 8.9 µg/mL (≈ 20.2 µM)
COc1ccc(-c2ccncc2/C=C/C(=O)Nc2ccc(CN3CCOCC3)cc2)s1	97	–	28	–
Cn1cc(-c2ccncc2CCC(=O)Nc2ccc(CN3CCOCC3)cc2)cn1	95	71	41	IC50 [13]: 50 nM
Cn1cc(-c2ccncc2/C=C/C(=O)Nc2ccc(CN3CCOCC3=O)cc2)cn1	–	–	–	Drug metabolism [1]: Metabolite_Detected
Cn1cc(-c2ccncc2/C=C/C(=O)Nc2ccc(CN3C4CCC3COC4)cc2)cn1	17	99	6.3	–
Cn1cc(-c2ccncc2/C=C/C(=O)Nc2ccc3c(c2)CCN(CC(F)(F)F)C3)cn1	7	91	4.5	solubility [4]: > 81 µg/mL
Cn1cnc2cc(-c3ccncc3/C=C/C(=O)Nc3ccc(CN4CCOCC4)cc3)ccc21	> 10000	–	4800	–

SMILES	EC50 [2] [nM]	activity at 20 min, 30 µM [3] [%]	IC50 [5] [nM]	also measured
Cn1cc(-c2ccncc2/C=C/C(=O)Nc2ccc(CNCCO)cc2)cn1	–	–	–	Drug metabolism [1]: Metabolite_Detected
Cn1cc(-c2ccnc(O)c2/C=C/C(=O)Nc2ccc(CN3CCOCC3)cc2)cn1	> 10000	89	> 10000	–
NC(=O)c1ccc(-c2ccncc2/C=C/C(=O)Nc2ccc(CN3CCOCC3)cc2)s1	690	–	8.3	–
O=C(/C=C/c1cnccc1-c1cnn(CC(F)(F)F)c1)Nc1ccc(CN2CCOCC2)cc1	150	–	28	–
O=C(CCc1cnccc1-c1cnn(C2CC2)c1)Nc1ccc(CN2CCOCC2)cc1	130	59	29	IC50 [13]: 41 nM
O=C(/C=C/c1cnccc1-c1cncs1)Nc1ccc(CN2CCOCC2)cc1	140	–	41	–
O=C(/C=C/c1cnccc1-c1cnn(C2CC2)c1)Nc1ccc2c(c1)CCN(CC(F)(F)F)C2	14	88	7.1	solubility [4]: 3.9 µg/mL (≈ 8.34 µM)
O=C(/C=C/c1cnccc1-c1cnn(C2CC2)c1)Nc1ccc(CN2CC3CC(C2)O3)cc1	5.5	108	6.7	solubility [4]: 60 µg/mL (≈ 136 µM)
O=C(/C=C/c1cnccc1-c1ccc2[nH]cnc2c1)Nc1ccc(CN2CCOCC2)cc1	10	–	1.5	–
COc1ncc(-c2ccncc2/C=C/C(=O)Nc2ccc(CN3CCOCC3)cc2)s1	12	–	8.1	–
Cn1cc(-c2ccncc2/C=C/C(N)=O)cn1	> 10000	–	> 10000	–
O=C(/C=C/c1cnccc1-c1cnn(C2CC2)c1)Nc1ccc(CN2CCOCC2)cc1	11	54	6.4	CL/F [6]: 25.4 mL/min/kg; intrinsic clearance [7]: 64 µL/min/mg; Cmax [8]: 208 ng/mL; microsomal intrinsic clearance [9]: 25 µL/min/mg; MRT [10]: 1.5 h; IC50 [13]: 7.6 nM; bioavailability [11]: 51.2%; AUC(0-t) at 8 h [12]: 340 ng·h/mL
O=C(/C=C/c1cncc(F)c1-c1cnn(C2CC2)c1)Nc1ccc(CN2CCOCC2)cc1	2.3	46	6.5	–
Cn1cnc2ccc(-c3ccncc3/C=C/C(=O)Nc3ccc(CN4CCOCC4)cc3)cc21	2.4	–	2.5	–
Cn1cc(-c2ccncc2/C=C/C(=O)Nc2ccc(CN3CCC(F)(F)C3)cc2)cn1	17	69	6.2	solubility [4]: 33 µg/mL (≈ 77.9 µM)
O=C(/C=C/c1cnccc1-c1cnn(C2CC2)c1)Nc1ccc(CN2CC3CC2CO3)cc1 (stereo unspecified)	3.1	101	9.6	solubility [4]: > 92 µg/mL
Cn1cc(-c2c(F)cncc2/C=C/C(=O)Nc2ccc(CN3CCOCC3)cc2)cn1	3.6	60	5.2	–
